SIRT5 block = blocks human SIRT5 desuccinylation of peptide | actives 1.1% (n = 330,000) | Q9NXA8 | inhibition, % at 15 µM | Purified SirT5, succinyl-peptide AMC, trypsin-coupled fluorescence; in the data active = inhibition above about 15%; inconclusive = no clear call, values can overlap the other calls
Target sequence (Q9NXA8 whole entry, looked up): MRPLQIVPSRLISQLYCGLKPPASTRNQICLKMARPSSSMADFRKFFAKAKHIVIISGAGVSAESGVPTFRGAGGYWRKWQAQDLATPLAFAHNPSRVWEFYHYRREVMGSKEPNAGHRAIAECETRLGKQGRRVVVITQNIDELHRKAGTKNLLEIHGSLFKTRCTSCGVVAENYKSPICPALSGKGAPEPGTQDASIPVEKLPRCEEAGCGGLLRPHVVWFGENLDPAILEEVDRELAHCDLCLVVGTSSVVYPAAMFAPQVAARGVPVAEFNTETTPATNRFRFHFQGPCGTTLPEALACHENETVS
ERAP1 inh = inhibitors of human ERAP1 aminopeptidase. inhibition, % at 10.7 µM. recombinant ERAP1, Leu-AMC fluorescence, 60 min. actives 0.15% (n = 340,000). Q9NZ08. AID 652197;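 active = mean replicate inhibition of at least 30%, or all replicates individually reaching that 30% level; inactive = mean below 30% and not every replicate reaching it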;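 note: 0% = neutral control wells and 100% = L-leucinethiol positive control wells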
FN deposition inh = fibronectin deposition inhibition; AH1F fibroblasts, Alexa488-fibronectin deposition fluorescence, overnight; inhibition, % at 12.6 µM; actives 0.086% (n = 350,000); AID 743247;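 active = mean inhibition across replicates of 30% or more, regardless of how many single replicates reach that level; inconclusive = mean under 30% yet at least half of replicates reach 30%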;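 note: positive control wells lacked labelled fibronectin entirely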
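Test system: AH1F fibroblast monolayer depositing Alexa488-labelled fibronectin into matrix. Input: 10000 cells per well. Technique: fluorescence, ex 485 nm, em 525 nm. Buffer or medium: DMEM plus 2% serum, read in PBS. Timing: 1 h cell adhesion before compound, then overnight fibronectin incubation. Compound: single dose, pinned. Read-out basis: inhibition from reduced deposited-fibronectin fluorescence.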
FGF22 binding = binders of recombinant human FGF22 by thermal shift. activity (Tm shift, normalised), % at 9.99 µM. Q9HCT0. AID 651658. SYPRO orange fluorescence; percent of sucrose octasulfate shift, DMSO zero. actives 1.5% (n = 340,000);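 active = mean Tm shift, scaled 0 neutral to 100 positive control, at about 1.3% or above, every replicate too, limit read from the data; inconclusive = no clear call, values can overlap the other calls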
Target sequence (Q9HCT0 whole entry, looked up): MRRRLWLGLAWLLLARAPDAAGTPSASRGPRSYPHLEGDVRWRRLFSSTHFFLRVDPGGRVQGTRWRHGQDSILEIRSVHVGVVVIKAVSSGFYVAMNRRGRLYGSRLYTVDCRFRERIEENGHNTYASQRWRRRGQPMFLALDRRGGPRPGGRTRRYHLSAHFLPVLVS
PGC1a acetyl inh = PGC1a acetylation modulation, inhibitor mode; inhibition, % at 15.6 µM; U2OS PGC1a acetylation, AlphaScreen anti-acetyl-lysine; with virally co-expressed GCN5 acetyltransferase; AID 651687; actives 0.17% (n = 350,000);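 active = every replicate shows inhibition of at least 40%; inconclusive = mean inhibition at least 40% but some replicate below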;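 note: 0% = neutral control wells and 100% = positive control wells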
* hit, by the source's call. Most compounds without a hit are left out; they make up all but 2.2% or so of the library.

COc1ccc(C2c3ccc4ccccc4c3Oc3ncn(CCN4CCOCC4)c(=N)c32)cc1 (stereo not given) was read as PGC1a acetyl inh -3.
`Cc1cccc(OCC(=O)NCC(=O)N/N=C/c2cc(Br)ccc2OCc2ccccc2)c1` gave SIRT5 block 3, ERAP1 inh -2, FGF22 binding 0 and PGC1a acetyl inh 1.
For O=C(CNC(=O)Cc1ccccc1)NCC(=O)N1CCCCC1 the results were SIRT5 block -3, ERAP1 inh -2 and FGF22 binding 0.
For COc1cccc(CNC(=O)[C@H]2CCCN2C(=O)[C@H]2CCCN2)c1 the results were ERAP1 inh 1, FN deposition inh -7 and FGF22 binding 0.
Screening Cc1ccc(S(=O)(=O)N(C)C[C@H]2OCc3cn(nn3)CCCC(=O)N([C@@H](C)CO)C[C@H]2C)cc1 returned SIRT5 block -1, ERAP1 inh 1, FN deposition inh 9, FGF22 binding 0 and PGC1a acetyl inh 0.
Screening CCN(CC)C(=N)/C(C#N)=N/Nc1ccccc1 returned SIRT5 block 17*, FN deposition inh 9, FGF22 binding 0 and PGC1a acetyl inh 5.
CC(C)NC(=S)N/N=C1\CCCc2ccccc21 was read as SIRT5 block -4, ERAP1 inh 1, FN deposition inh 10 and FGF22 binding 43*.
Cc1noc(C)c1NC(=O)N(C)C[C@H]1Oc2c(NC(=O)Nc3ccccc3)cccc2C(=O)N([C@H](C)CO)C[C@H]1C was read as PGC1a acetyl inh -1.
O=[N+]([O-])c1cccc(S(=O)(=O)Nc2cccc(-c3ccc(N4CCOCC4)nn3)c2)c1 was read as SIRT5 block -1, ERAP1 inh 1, FN deposition inh -1, FGF22 binding 0 and PGC1a acetyl inh 1.
Cc1ccc(S(=O)(=O)N2C[C@H](O)COC[C@@H]3O[C@H](CC(=O)NCc4ccc(Cl)c(Cl)c4)CC[C@H]32)cc1 was read as SIRT5 block -1, ERAP1 inh 0, FN deposition inh -7, FGF22 binding 0 and PGC1a acetyl inh -2.
`Fc1ccc(CCNC(=S)Nc2ccc(F)c(Cl)c2)cc1` gave SIRT5 block -4, ERAP1 inh 1, FN deposition inh -1 and FGF22 binding 1.9*.
For CC(C)OC(=O)CC(=O)CSc1nc2c(c(-c3cccs3)c1C#N)CCC2 the results were SIRT5 block 6, ERAP1 inh 4, FN deposition inh -3 and FGF22 binding 44*.
Screening O=C(CC1CC1)N[C@H]1CC[C@@H](CCNS(=O)(=O)c2ccc(Cl)cc2)O[C@@H]1CO returned SIRT5 block -2, ERAP1 inh -1, FN deposition inh -8, FGF22 binding 0 and PGC1a acetyl inh 67*.
`COc1ccccc1NC(=O)N[C@H]1CC[C@H](CCNC(=O)c2ccc3c(c2)OCO3)O[C@@H]1CO` gave SIRT5 block 19*, ERAP1 inh 0, FN deposition inh 2, FGF22 binding 1 and PGC1a acetyl inh -9.
`CCOC(=O)C1(Cc2ccccc2)CCN(Cc2cccc3nccnc23)CC1` gave SIRT5 block 5, ERAP1 inh -2, FN deposition inh 7, FGF22 binding 44* and PGC1a acetyl inh -3.
Cc1cc(C(=O)Nc2cccc3c2O[C@H](CN(C)CC2CC2)[C@@H](C)CN([C@@H](C)CO)C3=O)n(C)n1 was read as SIRT5 block -4, ERAP1 inh 0, FGF22 binding 0 and PGC1a acetyl inh 0.
Cc1cc([N+](=O)[O-])nn1CCCC(=O)NC(C)c1ccccc1 (stereo not given) was read as SIRT5 block 38*, ERAP1 inh 1, FN deposition inh 3, FGF22 binding 0 and PGC1a acetyl inh 4.
`C[C@@H]1CN([C@H](C)CO)C(=O)c2cc(C#CC(C)(C)O)cnc2O[C@H]1CN(C)C(=O)CC1CC1` gave SIRT5 block 25*, ERAP1 inh 1, FN deposition inh -8, FGF22 binding 0 and PGC1a acetyl inh 6.
Screening CO[C@@H]1CN(C)C(=O)c2ccc(NC(=O)C3CCOCC3)cc2OC[C@H](C)N(Cc2nccs2)C[C@@H]1C returned SIRT5 block 7, ERAP1 inh 0, FN deposition inh -9, FGF22 binding 0 and PGC1a acetyl inh 4.
For COCc1cc(C)nc(NC2CCCCC2)c1C#N the results were FN deposition inh 5 and PGC1a acetyl inh 10.
C[C@H](CO)N1C[C@H](C)[C@H](CN(C)C(=O)CCCN(C)C)OCCCC[C@H](C)Oc2ccc(NC(=O)Cc3ccccc3)cc2C1=O was read as SIRT5 block -2, ERAP1 inh 1, FN deposition inh -6, FGF22 binding 0 and PGC1a acetyl inh 11.
Screening C[C@H]1CN([C@@H](C)CO)C(=O)Cc2cc(NS(=O)(=O)c3ccc(Cl)cc3)ccc2O[C@H]1CN(C)CC1CC1 returned SIRT5 block -1, ERAP1 inh 0, FGF22 binding 0 and PGC1a acetyl inh 5.
`CC(c1ccon1)N(C)C(=O)c1cccc(OC2CCN(S(C)(=O)=O)CC2)c1` (stereo not given) gave SIRT5 block 15*, ERAP1 inh 2, FN deposition inh 0, FGF22 binding 0 and PGC1a acetyl inh 5.
COc1ccc(-c2[nH]ncc2CN2CCSCC2)c(OC)c1 was read as SIRT5 block -2, ERAP1 inh -1, FN deposition inh 4, FGF22 binding 0 and PGC1a acetyl inh -7.
For O=S1c2ccccc2Oc2ccccc21 the results were SIRT5 block -1, ERAP1 inh 1, FN deposition inh 6, FGF22 binding 0 and PGC1a acetyl inh -5.
Screening CCOC(=O)C1(CCOc2ccccc2)CCN(Cc2cccc(-n3cccn3)c2)CC1 returned SIRT5 block -1, ERAP1 inh 5, FN deposition inh 8, FGF22 binding 0 and PGC1a acetyl inh -11.
`COCC(=O)N1C[C@@H]2[C@H](c3ccccc31)[C@@H](CO)N2C(=O)Nc1ccccc1F` gave SIRT5 block -1, ERAP1 inh 2, FGF22 binding 0 and PGC1a acetyl inh 1.
For COc1ccccc1NC(=O)N1CCN(c2cccc(C(F)(F)F)c2)CC1 the results were SIRT5 block 18*, ERAP1 inh 2, FN deposition inh -5 and PGC1a acetyl inh -10.
`CC(=O)NC(=S)Nc1ccc(-c2nc3ccc(C)cc3s2)cc1` gave SIRT5 block -1, ERAP1 inh -2, FGF22 binding 0 and PGC1a acetyl inh 7.

Screening results: PubChem, Broad Institute
